According to ChEMBL document CHEMBL1926565, “Synthesis, antiproliferative activities and telomerase inhibition evaluation of novel asymmetrical 1,2-disubstituted amidoanthraquinone derivatives” (Eur J Med Chem, 2012):

How the values were obtained:
Assay type in all cases: functional
ACHN = experiment: Anticancer activity against human ACHN cells; conditions: for CC50: read-out: LC50 (the source's name)
Outline: (§1)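 NCI 60-human-tumour-cell-line panel. Selected analogues were first run at one dose, then some were carried into multi-dose testing. GI50 (50% growth inhibition), TGI (total growth inhibition) and LC50 (50% cell kill) were read as values interpolated where the dose–response curves cross these levels.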

OVCAR-5 = experiment: Anticancer activity against human OVCAR5 cells; conditions: for CC50: read-out: LC50 (the source's name); outline: as §1
BT-549 = experiment: Anticancer activity against human BT549 cells; conditions: for CC50: read-out: LC50 (the source's name); outline: as §1
[1] = Anticancer activity against human Hs 578T cells; conditions: for CC50: read-out: LC50 (the source's name); outline: as §1
MOLT-4 = experiment: Anticancer activity against human MOLT4 cells; outline: as §1
UACC-62 = experiment: Anticancer activity against human UACC62 cells; conditions: for CC50: read-out: LC50 (the source's name)
UACC-257 = experiment: Anticancer activity against human UACC257 cells; conditions: for CC50: read-out: LC50 (the source's name)
SF-539 = experiment: Anticancer activity against human SF539 cells; conditions: read-out: LC50 (the source's name); outline: as §1
MDA-MB-435 = experiment: Anticancer activity against human MDA-MB-435 cells; conditions: for CC50: read-out: LC50 (the source's name); outline: as §1
RXF 393 = experiment: Anticancer activity against human RXF393 cells; conditions: for CC50: read-out: LC50 (the source's name); outline: as §1
SF-295 = experiment: Anticancer activity against human SF295 cells; conditions: for CC50: read-out: LC50 (the source's name); outline: as §1
SK-MEL-28 = experiment: Anticancer activity against human SK-MEL-28 cells; outline: as §1
HCT-116 = experiment: Anticancer activity against human HCT116 cells; conditions: for CC50: read-out: LC50 (the source's name); outline: as §1
MDA-MB-468 = experiment: Anticancer activity against human MDA-MB-468 cells; conditions: for CC50: read-out: LC50 (the source's name); outline: as §1
LOX IMVI = experiment: Anticancer activity against human LOXIMVI cells; conditions: for CC50: read-out: LC50 (the source's name); outline: as §1
HL-60(TB) = experiment: Anticancer activity against human HL-60(TB) cells
Outline: (§2)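 Tested by the NCI in its 60-human-tumour-cell-line panel. Dose-response curves were run, and GI₅₀ (50% growth inhibition), TGI (total growth inhibition) and LC₅₀ (50% cell killing) were read as interpolated concentrations where the curves cross those levels.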

NCI-H322M = experiment: Anticancer activity against human NCI-H322M cells; outline: as §1
CCRF-CEM = experiment: Anticancer activity against human CCRF-CEM cells; outline: as §1
U-251 = experiment: Anticancer activity against human U251 cells; conditions: for CC50: read-out: LC50 (the source's name)
DU-145 = experiment: Anticancer activity against human DU145 cells; conditions: for CC50: read-out: LC50 (the source's name); outline: as §1
CAKI-1 = experiment: Anticancer activity against human Caki1 cells; conditions: for CC50: read-out: LC50 (the source's name); outline: as §1
SNB-75 = experiment: Anticancer activity against human SNB75 cells; conditions: for CC50: read-out: LC50 (the source's name); outline: as §1
M14 = experiment: Anticancer activity against human M14 cells; outline: as §1
OVCAR-3 = experiment: Anticancer activity against human OVCAR3 cells; conditions: for CC50: read-out: LC50 (the source's name); outline: as §1
SNB-19 = experiment: Anticancer activity against human SNB19 cells; conditions: read-out: LC50 (the source's name); outline: as §2
786-0 = experiment: Anticancer activity against human 786-0 cells; conditions: for CC50: read-out: LC50 (the source's name); outline: as §1
OVCAR-4 = experiment: Anticancer activity against human OVCAR4 cells; conditions: for CC50: read-out: LC50 (the source's name); outline: as §1
Malme-3M = experiment: Anticancer activity against human MALME-3M cells; conditions: for CC50: read-out: LC50 (the source's name); outline: as §2
PC-3 = experiment: Anticancer activity against human PC3 cells; conditions: for CC50: read-out: LC50 (the source's name); outline: as §1
RPMI-8226 = experiment: Cytotoxicity against human RPMI8226 cells assessed as cellular growth at 10 uM
Outline: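 Single-dose screen run by the NCI across its 60-human-tumour-cell-line panel; growth recorded for each cell line.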

[2] = read-out: LC50 (the source's name)

## Cc1ccc(C(=O)Nc2c(NC(=O)CCl)ccc3c2C(=O)c2ccccc2C3=O)cc1
ACHN
  GI50: 7.18 µM
  TGI: 14.3 µM
  CC50: 28.6 µM
OVCAR-5
  GI50: 11.3 µM
  TGI: 19.2 µM
  CC50: 32.7 µM
BT-549
  GI50: 2.58 µM
  TGI: 16.3 µM
  CC50: > 50 µM
[1]
  GI50: 1.64 µM
  TGI: 9.12 µM
  CC50: > 50 µM
MOLT-4
  GI50: 2.29 µM
  TGI: 2.95 µM
MOLT-4; [2]
  CC50: > 50 µM
UACC-62
  GI50: 9.92 µM
  TGI: 17.9 µM
  CC50: 32.2 µM
UACC-257
  GI50: 1.61 µM
  TGI: 6.27 µM
  CC50: 24.3 µM
SF-539
  CC50: 25.1 µM
MDA-MB-435
  GI50: 5.73 µM
  TGI: 19.5 µM
  CC50: > 50 µM
RXF 393
  GI50: 7.84 µM
  TGI: 16.5 µM
  CC50: 34.6 µM
SF-295
  CC50: 42.2 µM
SK-MEL-28
  GI50: 7.63 µM
  TGI: 15.2 µM
SK-MEL-28; [2]
  CC50: 30.1 µM
HCT-116
  GI50: 1.05 µM
  TGI: 2.46 µM
  CC50: 9.32 µM
MDA-MB-468
  GI50: 0.83 µM
  TGI: 1.82 µM
  CC50: 3.98 µM
LOX IMVI
  GI50: 0.78 µM
  TGI: 1.84 µM
  CC50: 4.29 µM
HL-60(TB)
  GI50: 6.14 µM
  TGI: 24.6 µM
HL-60(TB); [2]
  CC50: > 50 µM
NCI-H322M
  GI50: 3.76 µM
  LC50 (50% cell kill): 45.4 µM
  TGI: 13.7 µM
CCRF-CEM
  GI50: 2.54 µM
  TGI: > 50 µM
CCRF-CEM; [2]
  CC50: > 50 µM
U-251
  GI50: 1.8 µM
  TGI: 6.83 µM
  CC50: 30.2 µM
DU-145
  GI50: 2.69 µM
  TGI: 9.07 µM
  CC50: 23 µM
CAKI-1
  GI50: 6.87 µM
  TGI: 15.2 µM
  CC50: 33.7 µM
SNB-75
  CC50: 30.5 µM
M14
  GI50: 4.72 µM
  TGI: 12.4 µM
M14; [2]
  CC50: 31.4 µM
OVCAR-3
  GI50: 1.35 µM
  TGI: 3.54 µM
  CC50: 15.2 µM
SNB-19
  CC50: 27.6 µM
786-0
  GI50: 9.48 µM
  TGI: 17.2 µM
  CC50: 31.2 µM
OVCAR-4
  GI50: 5.52 µM
  TGI: 12 µM
  CC50: 25.9 µM
Malme-3M
  GI50: 5.89 µM
  TGI: 15.6 µM
  CC50: 41.1 µM
PC-3
  GI50: 6.54 µM
  TGI: 15.4 µM
  CC50: 36.5 µM

## Cc1ccc(C(=O)Nc2c(NC(=O)CN3CCN(C)CC3)ccc3c2C(=O)c2ccccc2C3=O)cc1
ACHN
  TGI: > 100 µM
  CC50: > 100 µM
OVCAR-5
  GI50: > 100 µM
  TGI: > 100 µM
  CC50: > 100 µM
BT-549
  GI50: > 100 µM
  TGI: > 100 µM
  CC50: > 100 µM
[1]
  GI50: > 100 µM
  TGI: > 100 µM
  CC50: > 100 µM
UACC-62
  GI50: 2.52 µM
  CC50: > 100 µM
UACC-257
  GI50: 2.23 µM
  TGI: 5.81 µM
  CC50: > 100 µM
MDA-MB-435
  GI50: 3.13 µM
  TGI: > 100 µM
  CC50: > 100 µM
RXF 393
  TGI: > 100 µM
  CC50: > 100 µM
SF-295
  GI50: > 100 µM
  TGI: > 100 µM
  CC50: > 100 µM
SK-MEL-28
  GI50: 1.87 µM
HCT-116
  GI50: 3.08 µM
  TGI: > 100 µM
  CC50: > 100 µM
MDA-MB-468
  GI50: 2.58 µM
  TGI: > 100 µM
  CC50: > 100 µM
LOX IMVI
  TGI: > 100 µM
  CC50: > 100 µM
NCI-H322M
  GI50: > 100 µM
  LC50 (50% cell kill): > 100 µM
  TGI: > 100 µM
U-251
  GI50: 3.64 µM
  TGI: > 100 µM
  CC50: > 100 µM
DU-145
  GI50: > 100 µM
  TGI: > 100 µM
  CC50: > 100 µM
CAKI-1
  TGI: > 100 µM
  CC50: > 100 µM
SNB-75
  GI50: > 100 µM
  TGI: > 100 µM
  CC50: > 100 µM
M14
  GI50: 2.22 µM
  TGI: 4.65 µM
OVCAR-3
  GI50: 2.43 µM
  CC50: > 100 µM
SNB-19
  CC50: > 100 µM
786-0
  GI50: 5.61 µM
  TGI: > 100 µM
  CC50: > 100 µM
OVCAR-4
  TGI: > 100 µM
  CC50: > 100 µM
Malme-3M
  CC50: > 100 µM
PC-3
  TGI: > 100 µM
  CC50: > 100 µM

## Cc1ccc(C(=O)Nc2ccc3c(c2NC(=O)c2ccc(C)cc2)C(=O)c2ccccc2C3=O)cc1
RPMI-8226
  Activity: 101.77%
